How the values were obtained:
[1] = molecular target: T1, Free fatty acid receptor 1 (Homo sapiens, UniProt O14842); experiment: Agonist activity at human GPR40 expressed in CHO cells assessed as intracellular calcium mobilization by FLIPR assay; type: functional, cell-based
Procedure, shortened: (§1)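 Intracellular calcium flux read on a fluorometric imaging plate reader, giving EC50 (nM). Each reported value is the mean of at least 3 experiments, with standard deviations below 75% of the average.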

[2] = molecular target: Free fatty acid receptor 1 (Mus musculus, UniProt Q76JU9); experiment: Agonist activity at mouse GPR40 expressed in CHO cells assessed as intracellular calcium mobilization by FLIPR assay; type: functional, cell-based; procedure, shortened: as §1
Free fatty acid receptor 1 (Mus musculus, UniProt Q76JU9), sequence (Q76JU9 whole entry): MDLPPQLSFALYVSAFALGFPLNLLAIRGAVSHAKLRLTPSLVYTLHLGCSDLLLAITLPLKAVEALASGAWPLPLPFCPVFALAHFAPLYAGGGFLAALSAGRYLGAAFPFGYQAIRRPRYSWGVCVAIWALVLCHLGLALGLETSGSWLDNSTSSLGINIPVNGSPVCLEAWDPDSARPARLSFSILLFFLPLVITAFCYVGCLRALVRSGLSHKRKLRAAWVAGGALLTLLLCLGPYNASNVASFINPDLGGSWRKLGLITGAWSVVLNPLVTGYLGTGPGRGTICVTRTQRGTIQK

[3] = molecular target: T1, Free fatty acid receptor 1; experiment: Inhibition of human GPR40 expressed in CHO cells by SPA based binding assay; type: cell-based
Procedure, shortened: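 Scintillation proximity binding assay using receptor isolated from CHO cells overexpressing human GPR40, giving IC50 (nM). Each value is the mean of at least 3 experiments, with standard deviations below 75% of the average.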

[4] = molecular target: Cytochrome P450 2D6 (Homo sapiens, UniProt P10635); experiment: Inhibition of CYP2D6; type: ADME
Cytochrome P450 2D6, sequence (P10635 whole entry): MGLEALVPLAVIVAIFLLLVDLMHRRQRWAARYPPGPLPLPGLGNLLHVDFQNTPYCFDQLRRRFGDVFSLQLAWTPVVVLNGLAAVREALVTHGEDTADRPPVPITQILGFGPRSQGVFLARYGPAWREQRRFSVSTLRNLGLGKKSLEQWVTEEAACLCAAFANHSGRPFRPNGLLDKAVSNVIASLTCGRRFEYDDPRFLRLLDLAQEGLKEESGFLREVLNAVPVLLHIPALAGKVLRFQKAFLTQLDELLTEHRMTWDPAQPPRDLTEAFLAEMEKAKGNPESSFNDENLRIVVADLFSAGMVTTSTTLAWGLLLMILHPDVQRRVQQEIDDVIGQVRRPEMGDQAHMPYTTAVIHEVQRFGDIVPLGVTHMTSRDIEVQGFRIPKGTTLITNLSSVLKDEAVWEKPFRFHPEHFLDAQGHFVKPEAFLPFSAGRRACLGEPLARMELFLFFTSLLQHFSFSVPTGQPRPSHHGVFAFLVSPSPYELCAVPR

[5] = molecular target: Voltage-dependent L-type calcium channel subunit alpha-1C (Homo sapiens, UniProt Q13936); experiment: Inhibition of Cav1.2 calcium channel
Voltage-dependent L-type calcium channel subunit alpha-1C, sequence (Q13936 whole entry): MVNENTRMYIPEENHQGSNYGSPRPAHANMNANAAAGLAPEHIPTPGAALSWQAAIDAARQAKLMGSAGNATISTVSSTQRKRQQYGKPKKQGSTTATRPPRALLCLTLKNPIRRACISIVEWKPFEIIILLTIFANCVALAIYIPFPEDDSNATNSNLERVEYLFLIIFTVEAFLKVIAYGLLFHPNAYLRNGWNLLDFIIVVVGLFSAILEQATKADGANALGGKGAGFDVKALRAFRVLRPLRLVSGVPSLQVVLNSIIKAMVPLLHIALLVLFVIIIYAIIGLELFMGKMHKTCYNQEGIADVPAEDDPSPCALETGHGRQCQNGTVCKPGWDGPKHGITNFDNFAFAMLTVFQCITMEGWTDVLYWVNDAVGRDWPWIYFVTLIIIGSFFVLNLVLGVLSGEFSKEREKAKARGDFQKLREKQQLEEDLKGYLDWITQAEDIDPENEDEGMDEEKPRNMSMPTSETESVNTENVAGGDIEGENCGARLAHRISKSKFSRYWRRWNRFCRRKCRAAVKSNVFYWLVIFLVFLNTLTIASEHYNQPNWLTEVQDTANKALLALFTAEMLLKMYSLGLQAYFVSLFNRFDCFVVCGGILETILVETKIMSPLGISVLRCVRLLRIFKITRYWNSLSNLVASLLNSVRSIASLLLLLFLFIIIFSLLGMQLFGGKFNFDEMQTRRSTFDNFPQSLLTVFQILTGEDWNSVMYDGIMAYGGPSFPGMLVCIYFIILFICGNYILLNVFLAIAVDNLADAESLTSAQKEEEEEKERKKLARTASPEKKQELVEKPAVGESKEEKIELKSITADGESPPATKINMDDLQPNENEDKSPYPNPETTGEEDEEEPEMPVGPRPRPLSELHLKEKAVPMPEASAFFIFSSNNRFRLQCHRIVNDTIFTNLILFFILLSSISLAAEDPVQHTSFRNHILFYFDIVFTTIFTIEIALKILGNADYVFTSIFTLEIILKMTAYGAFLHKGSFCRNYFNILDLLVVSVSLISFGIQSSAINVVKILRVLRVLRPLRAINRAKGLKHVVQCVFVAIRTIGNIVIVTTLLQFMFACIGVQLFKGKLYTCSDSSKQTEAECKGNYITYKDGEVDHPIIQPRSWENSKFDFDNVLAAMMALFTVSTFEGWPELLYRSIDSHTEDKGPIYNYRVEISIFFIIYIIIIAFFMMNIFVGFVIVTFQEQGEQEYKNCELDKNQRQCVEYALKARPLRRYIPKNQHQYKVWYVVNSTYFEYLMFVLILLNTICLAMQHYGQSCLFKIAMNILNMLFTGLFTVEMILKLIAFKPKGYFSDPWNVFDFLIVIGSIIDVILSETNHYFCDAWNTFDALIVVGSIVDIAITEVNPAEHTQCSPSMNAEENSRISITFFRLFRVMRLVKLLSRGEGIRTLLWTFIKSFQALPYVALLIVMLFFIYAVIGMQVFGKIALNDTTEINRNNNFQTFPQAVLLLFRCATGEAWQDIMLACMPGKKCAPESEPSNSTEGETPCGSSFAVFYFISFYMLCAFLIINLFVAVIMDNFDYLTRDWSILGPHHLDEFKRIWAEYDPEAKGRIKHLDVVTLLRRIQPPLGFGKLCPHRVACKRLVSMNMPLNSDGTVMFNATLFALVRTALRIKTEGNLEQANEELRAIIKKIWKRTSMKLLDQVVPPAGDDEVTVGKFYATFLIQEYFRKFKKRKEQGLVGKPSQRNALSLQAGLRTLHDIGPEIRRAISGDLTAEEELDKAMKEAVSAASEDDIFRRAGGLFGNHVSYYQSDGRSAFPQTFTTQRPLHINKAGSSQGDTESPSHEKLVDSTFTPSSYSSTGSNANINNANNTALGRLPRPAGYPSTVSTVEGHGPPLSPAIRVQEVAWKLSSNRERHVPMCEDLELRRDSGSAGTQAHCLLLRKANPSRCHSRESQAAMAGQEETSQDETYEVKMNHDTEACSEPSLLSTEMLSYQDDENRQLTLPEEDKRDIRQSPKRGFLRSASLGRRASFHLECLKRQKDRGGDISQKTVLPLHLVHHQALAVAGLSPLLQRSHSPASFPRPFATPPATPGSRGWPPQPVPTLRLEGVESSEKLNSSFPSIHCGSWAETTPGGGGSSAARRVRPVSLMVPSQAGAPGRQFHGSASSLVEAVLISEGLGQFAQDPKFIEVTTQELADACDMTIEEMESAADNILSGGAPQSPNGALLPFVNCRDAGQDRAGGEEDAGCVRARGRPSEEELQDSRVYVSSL

[6] = molecular target: Voltage-gated inwardly rectifying potassium channel KCNH2 (Homo sapiens, UniProt Q12809); experiment: Inhibition of human ERG
Voltage-gated inwardly rectifying potassium channel KCNH2, sequence (Q12809 whole entry): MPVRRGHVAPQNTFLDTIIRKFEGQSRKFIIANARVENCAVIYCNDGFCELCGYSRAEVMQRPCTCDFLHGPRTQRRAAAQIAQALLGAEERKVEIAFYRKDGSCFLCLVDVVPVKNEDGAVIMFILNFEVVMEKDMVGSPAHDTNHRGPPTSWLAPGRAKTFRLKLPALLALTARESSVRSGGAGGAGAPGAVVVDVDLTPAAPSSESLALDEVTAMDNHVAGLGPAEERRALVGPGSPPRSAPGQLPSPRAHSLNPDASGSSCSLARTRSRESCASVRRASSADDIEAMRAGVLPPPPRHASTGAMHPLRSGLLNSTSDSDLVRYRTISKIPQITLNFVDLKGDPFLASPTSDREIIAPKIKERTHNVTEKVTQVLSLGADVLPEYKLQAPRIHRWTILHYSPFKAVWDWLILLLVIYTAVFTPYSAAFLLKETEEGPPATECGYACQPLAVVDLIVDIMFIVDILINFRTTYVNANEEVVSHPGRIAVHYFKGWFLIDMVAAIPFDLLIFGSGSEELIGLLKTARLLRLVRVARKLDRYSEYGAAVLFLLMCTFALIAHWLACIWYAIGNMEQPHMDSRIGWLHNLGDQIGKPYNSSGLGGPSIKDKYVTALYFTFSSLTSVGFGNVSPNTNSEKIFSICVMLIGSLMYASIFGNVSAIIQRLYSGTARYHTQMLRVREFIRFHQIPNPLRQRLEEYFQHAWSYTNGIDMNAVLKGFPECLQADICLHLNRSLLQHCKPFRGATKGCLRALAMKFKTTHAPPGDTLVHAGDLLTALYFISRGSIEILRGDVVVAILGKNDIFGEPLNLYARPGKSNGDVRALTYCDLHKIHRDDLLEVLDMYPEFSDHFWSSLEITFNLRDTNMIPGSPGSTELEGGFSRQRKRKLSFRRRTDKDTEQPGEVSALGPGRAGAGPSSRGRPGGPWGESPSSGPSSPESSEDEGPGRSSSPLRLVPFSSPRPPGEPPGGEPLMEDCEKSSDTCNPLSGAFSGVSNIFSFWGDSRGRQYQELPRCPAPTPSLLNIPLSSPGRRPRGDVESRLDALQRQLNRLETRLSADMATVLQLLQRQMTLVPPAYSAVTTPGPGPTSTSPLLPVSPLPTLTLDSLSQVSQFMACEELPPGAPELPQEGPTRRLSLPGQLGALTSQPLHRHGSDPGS

[7] = molecular target: Cytochrome P450 2C9 (Homo sapiens, UniProt P11712); experiment: Inhibition of CYP2C9; type: ADME
[8] = molecular target: T1, Free fatty acid receptor 1; experiment: Agonist activity at human GPR40 expressed in HEK293 cells assessed as [3H]IP3 production in presence of 0.4% serum albumin; type: functional, cell-based
Procedure, shortened: (§2)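 IP3 production was measured in human cells as EC50 (nM). One condition included 10% human serum and the other 0.4% serum albumin, to reflect plasma protein binding.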

[9] = molecular target: T1, Free fatty acid receptor 1; experiment: Agonist activity at human GPR40 expressed in HEK293 cells assessed as [3H]IP3 production in presence of 10% human serum; type: functional, cell-based; procedure, shortened: as §2
[10] = molecular target: Cytochrome P450 3A4 (Homo sapiens, UniProt P08684); experiment: Inhibition of CYP3A4; type: ADME
Cytochrome P450 3A4, sequence (P08684 whole entry): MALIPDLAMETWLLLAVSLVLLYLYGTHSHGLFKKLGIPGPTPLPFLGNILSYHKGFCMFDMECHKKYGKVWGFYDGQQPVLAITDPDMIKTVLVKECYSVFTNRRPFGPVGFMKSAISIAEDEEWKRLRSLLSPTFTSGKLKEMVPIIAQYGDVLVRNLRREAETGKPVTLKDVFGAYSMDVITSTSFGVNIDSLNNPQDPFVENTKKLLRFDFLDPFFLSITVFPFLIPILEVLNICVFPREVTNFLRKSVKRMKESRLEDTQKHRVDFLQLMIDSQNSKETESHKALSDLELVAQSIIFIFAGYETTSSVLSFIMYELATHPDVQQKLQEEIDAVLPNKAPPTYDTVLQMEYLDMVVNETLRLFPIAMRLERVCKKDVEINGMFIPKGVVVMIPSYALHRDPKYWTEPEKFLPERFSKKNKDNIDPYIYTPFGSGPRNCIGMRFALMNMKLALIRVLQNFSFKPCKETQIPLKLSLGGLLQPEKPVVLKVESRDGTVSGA

[11] = Plasma clearance in mouse; type: ADME, organism-based
[12] = Oral bioavailability in mouse; type: ADME, organism-based; conditions: in vivo
[13] = tested on: Mus musculus; experiment: Inhibition of glucose AUC in dextrose-treated lean mouse blood at 10 mg/kg, po treated 1 hr prior to dextrose challenge by intraperitoneal glucose tolerance test; type: functional
[14] = Volume of distribution in mouse; type: ADME, organism-based; conditions: in vivo
[15] = Cmax in mouse; type: ADME, organism-based; conditions: in vivo
[16] = Half life in mouse; type: ADME, organism-based; conditions: in vivo
[17] = Tmax in mouse; type: ADME, organism-based; conditions: in vivo

T1 sequence (O14842 whole entry): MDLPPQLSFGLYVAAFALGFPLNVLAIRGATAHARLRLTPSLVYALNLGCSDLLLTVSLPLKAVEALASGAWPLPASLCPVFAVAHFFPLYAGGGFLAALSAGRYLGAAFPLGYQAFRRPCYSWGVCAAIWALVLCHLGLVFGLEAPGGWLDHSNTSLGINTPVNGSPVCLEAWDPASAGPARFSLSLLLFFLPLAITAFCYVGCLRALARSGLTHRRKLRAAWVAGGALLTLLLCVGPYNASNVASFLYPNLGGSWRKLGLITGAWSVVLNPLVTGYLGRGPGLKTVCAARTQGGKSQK

| SMILES | EC50 [1] [nM] | EC50 [2] [nM] | IC50 [3] [nM] | further results |
| --- | --- | --- | --- | --- |
| O=C(O)CCc1ccc(Oc2ccc(Cl)cc2Cl)cc1 | 1360 | – | – | – |
| O=C(O)C(Cc1ccc(Oc2ccc(C(F)(F)F)cc2Cl)cc1)C(=O)O | 970 | – | – | – |
| O=C1NC(=O)C(Cc2ccc(Oc3ccc(F)cc3)cc2)S1 (stereo unspecified) | 474 | – | – | – |
| CC#CC(CC(=O)O)c1ccc(O[C@@H]2CCc3ccccc32)cc1 (mixture of isomers) | 31 | 47 | 42 | – |
| CC#CC(CC(=O)O)c1ccc(OC2CCCc3nc(-c4ccc(C)cc4)sc32)cc1 (mixture of isomers) | 51 | 100 | 23 | – |
| CC(CC(=O)O)c1ccc(Oc2ccc(Cl)cc2Cl)cc1 (racemic) | 2480 | – | – | – |
| CC#CC(CC(=O)O)c1ccc(Oc2nccnc2C#N)cc1 (racemic) | 1580 | 985 | 2490 | – |
| CC#CC(c1ccc(OCc2ccccc2)cc1)C1OC(=O)NC1=O (racemic) | 954 | 3710 | 4400 | – |
| CC#CC(CC(=O)O)c1ccc(OC2CCCC2)cc1 (racemic) | 114 | 124 | 312 | – |
| CC#CC(c1ccc(Oc2ccc(C(F)(F)F)cc2OC(F)F)cc1)C1OC(=O)NC1=O (racemic) | 124 | 266 | 19 | EC50 [8]: 249 nM; EC50 [9]: 224 nM |
| CC#C[C@H](c1ccc(Oc2ccc(C(F)(F)F)cc2OC(F)F)cc1)[C@H]1OC(=O)NC1=O (racemic) | 7580 | 7060 | 2410 | – |
| CC#C[C@@H](c1ccc(Oc2ccc(C(F)(F)F)cc2OC(F)F)cc1)[C@H]1OC(=O)NC1=O (racemic) | 130 | 136 | 151 | IC50 [5]: 5100 nM; clearance [11]: 0.85 mL/min/kg; bioavailability [12]: 93%; Vd [14]: 0.47 L/kg; Cmax [15]: 5.5 µM; half-life [16]: 7 h; Tmax [17]: 4.7 h; IC50 [10]: > 50000 nM |

The next lines start with results.

| EC50 [1] [nM] | EC50 [2] [nM] | IC50 [3] [nM] | SMILES | further results |
| --- | --- | --- | --- | --- |
| 686 | – | – | O=C(O)CCc1ccc(Oc2ccc(C(F)(F)F)cc2Cl)cc1 | – |
| 113 | 104 | 49 | CC#CC(CC(=O)O)c1ccc(Oc2ccc(C(F)(F)F)cc2OC(F)F)cc1F (racemic) | IC50 [4]: > 50000 nM; IC50 [5]: 25600 nM; IC50 [6]: 25000 nM; IC50 [7]: 28000 nM; EC50 [8]: 349 nM; EC50 [9]: 306 nM; IC50 [10]: > 50000 nM |
| 94 | 127 | 40 | CC#CC(CC(=O)O)c1ccc(Oc2ccc(C(F)(F)F)cc2C)cc1 (racemic) | – |
| 71 | 77 | 12 | CC#CC(CC(=O)O)c1ccc(Oc2ccc(C(F)(F)F)cc2OC(F)F)cc1 (racemic) | IC50 [4]: > 50000 nM; IC50 [5]: > 30000 nM; clearance [11]: 0.49 mL/min/kg; bioavailability [12]: 112%; inhibition in vivo at 10 mg/kg [13]: 66%; Vd [14]: 0.31 L/kg; IC50 [6]: > 60000 nM; Cmax [15]: 12 µM; IC50 [7]: > 50000 nM; half-life [16]: 7.8 h; Tmax [17]: 4 h; EC50 [8]: 455 nM; EC50 [9]: 436 nM; IC50 [10]: > 50000 nM |
| 42 | 48 | 23 | CC#CC(CC(=O)O)c1ccc(Oc2ccc(C#N)cc2Cl)cc1 (racemic) | EC50 [8]: 597 nM; EC50 [9]: 519 nM |
| 85 | 88 | 36 | CC#CC(CC(=O)O)c1ccc(Oc2ccc(C#N)cc2Br)cc1 (racemic) | – |
| 53 | 93 | 13 | CC#CC(CC(=O)O)c1ccc(Oc2ccc(C#N)c3ccccc23)cc1 (racemic) | EC50 [8]: 247 nM; EC50 [9]: 172 nM |
| 1400 | 1250 | 211 | CC#CC(CC(=O)O)c1ccc(Oc2ccc(C(F)(F)F)c3ccccc23)cc1 (racemic) | – |
| 108 | 95 | 30 | CC#CC(CC(=O)O)c1ccc(Oc2ncc(C(F)(F)F)cc2Cl)cc1 (racemic) | EC50 [9]: 409 nM |
| 1570 | 1480 | 433 | CC#CC(CC(=O)O)c1ccc(Oc2ncc(Br)cn2)cc1 (racemic) | – |
| 394 | 149 | 342 | CC#CC(CC(=O)O)c1ccc(Oc2nccc3ccccc23)cc1 (racemic) | – |
| 2820 | 871 | 3440 | CC#C[C@]1(c2ccc(Oc3ccc(C(F)(F)F)cc3Cl)cc2)C[C@@H]1C(=O)O (racemic) | – |
| 24500 | > 40000 | > 10000 | CC#C[C@]1(c2ccc(Oc3ccc(C(F)(F)F)cc3Cl)cc2)C[C@H]1C(=O)O (racemic) | – |

From ChEMBL document CHEMBL1777807, “3-Substituted 3-(4-aryloxyaryl)-propanoic acids as GPR40 agonists” (Bioorg Med Chem Lett, 2011)
